Cl transport mod = modulates chloride dependent transport by human KCC2; Q9H2X9; B-score of Tl+ flux slope (higher = more flux/activation; lower = inhibition) at 10 µM; KCC2 cells, thallium flux FluoZin-2 fluorescence; actives 2.2% (n = 190,000);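 active = thallium flux slope and its plate-corrected score both differing from the plate sample mean at a set confidence after two filtering rounds, in either direction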;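 note: slope of fluorescence scaled to starting intensity during 10 to 20 s after thallium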
DTT redox prof = compounds producing H2O2 with reducing agent – biochemical, NIH compound library profiling, artefact control for MLSCN library redox annotation, primary screen; AID 878; actives 0.03% (n = 200,000); activation, % at 10 µM; DTT-dependent redox cycling H2O2, phenol red/HRP absorbance; 100% = 100 µM peroxide control, 0% = buffer;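 active = activation of at least 50% relative to the plate's high and low controls in the primary single-dose screen; inactive = activation below 50%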;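 note: compound incubated with DTT at 0.8 mM final as the reducing agent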
Dynein cargo inh = blocks dynein driven cargo transport along microtubules; 3617.4 mouse cells, GR-EGFP nuclear translocation imaging; test concentration mostly 20 µM; stimulated with dexamethasone, 1 µM; hits give low values; z-score, hits read low; actives 0.47% (n = 220,000);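 active = plate z-score of nuclear minus cytoplasmic receptor signal below a set negative limit, without overly bright fluorescence or cell loss, cut at about -3.5 in these data, passing the limit was not always enough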;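 note: z-score of nuclear minus cytoplasmic ring GR-EGFP intensity difference per well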
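Buffer or medium: tetracycline-free induction medium containing charcoal-stripped FBS / Reagent: dexamethasone agonist, 1.0 µM final, for 30 min / Technique: automated 10x imaging of fixed Hoechst-stained cells / Times: induction 48 h, compound 1 h, agonist 30 min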
Autophagy HCS = autophagy modulation, high-content screen. MEF GFP-LC3 puncta imaging; test concentration mostly 10 µM. calls only at 10 µM (by protocol). actives 0.98% (n = 190,000);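 active = percentage of spot-positive cells more than 3 SD above its plate mean, without a fluorescence outlier flag or 80% toxicity; inconclusive = no clear call, values can overlap the other calls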
ROMK primary = modulates human ROMK potassium channel activity; P48048; Tet-inducible ROMK, thallium flux fluorescence; actives lie on both sides; B-score at 10 µM; actives 2% (n = 130,000); AID 1918;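 active = signal ratio slope over the read window, or its plate-corrected B-score, at least 3 SD from the plate mean, either direction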;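 note: B-score of the F/F0 ratio slope over 7 to 12 s after thallium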
Target sequence (P48048 whole entry, looked up): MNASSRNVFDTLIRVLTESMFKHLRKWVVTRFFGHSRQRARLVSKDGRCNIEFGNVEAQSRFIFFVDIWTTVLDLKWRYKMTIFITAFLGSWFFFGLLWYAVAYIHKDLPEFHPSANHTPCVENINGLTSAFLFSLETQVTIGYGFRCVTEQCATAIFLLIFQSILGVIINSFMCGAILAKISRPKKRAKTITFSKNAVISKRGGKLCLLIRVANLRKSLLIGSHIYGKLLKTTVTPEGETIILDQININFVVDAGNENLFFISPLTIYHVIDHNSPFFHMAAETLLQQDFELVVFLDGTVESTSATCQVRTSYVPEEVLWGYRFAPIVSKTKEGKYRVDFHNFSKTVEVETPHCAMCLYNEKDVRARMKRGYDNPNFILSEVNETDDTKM
KCC2 sec1 = confirmation of human KCC2 transport modulators; shares compounds with Cl transport mod; HEK293-KCC2, thallium flux, FluoZin2 fluorescence; hits give high values; normalised thallium flux (F/F0 slope) at 10 µM; actives 15% (n = 3,700);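 active = thallium flux slope above the same plate's solvent-only control mean plus 3 SD; inconclusive = the two replicate wells disagree; inactive = no significant difference from solvent-only control wells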
KCC2 bumet counter = thallium flux persisting under bumetanide in KCC2 cells, counter-screen secondary assay; actives 49% (n = 3,700); normalized thallium flux at 10 µM; AID 1714; HEK293-KCC2 + bumetanide/ouabain, thallium flux FluoZin2; hits give high values; shares compounds with Cl transport mod;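 active = thallium entry rate above the same plate's blocked-transporter control wells by more than 3 SD; inconclusive = the two repeat wells disagree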;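 note: raw slope of fluorescence over initial fluorescence between 10 and 20 s after thallium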
KCC2 sec2 = confirmation of human KCC2 transport modulators; AID 1715; actives 23% (n = 3,700); HEK293-KCC2, thallium flux FluoZin2 fluorescence; actives lie on both sides; F/F0 rise rate, 10–20 s post-thallium; normalized thallium flux at 10 µM; shares compounds with Cl transport mod;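 active = thallium flux slope more than 3 SD above or below the plate's solvent-only control mean, mostly below; inconclusive = the two repeat wells disagreed; inactive = no significant shift from solvent-only controls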
HEK counter1 = parental HEK flux effect, counter-screen; actives 46% (n = 3,700); shares compounds with Cl transport mod; HEK293 parental cells, thallium flux FluoZin2, ouabain; baseline-ratio fluorescence slope, 10–20 s after thallium; AID 1716; thallium flux rate (normalised fluorescence) at 10 µM;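 active = thallium flux rate significantly above the same plate's solvent-only control wells, beyond their mean plus 3 SD; inconclusive = the two replicate wells gave conflicting results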
KCC2 ouabain = confirmation of human KCC2 modulators with ouabain. shares compounds with Cl transport mod. HEK293-KCC2, thallium flux FluoZin2 fluorescence; bidirectional: low = inhibitor, high = activator. raw Tl+ flux slope (below DMSO = inhibition, above = activation) at 10 µM. actives 48% (n = 3,700);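 active = thallium flux slope beyond 3 SD from same-plate DMSO control mean in most replicates, usually higher, sometimes lower; inconclusive = repeat tests gave conflicting results; inactive = no significant difference from controls in most replicates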;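 note: slope of initial-normalized fluorescence between seconds 10 and 20 after thallium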
HEK counter2 = parental HEK flux effect, counter-screen 2 | shares compounds with Cl transport mod | HEK293 parental, thallium flux FluoZin-2 fluorescence slope | thallium flux slope at 10 µM | actives 33% (n = 3,700) | AID 1718;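 active = thallium flux slope above the same plate's solvent-control mean plus 3 SD in both duplicate wells; inconclusive = duplicate wells that disagreed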;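 note: run without ouabain in cells lacking the KCC2 cotransporter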
Large screens that a line does not name were inactive (follow-up assays come after a bar, where shown). In the library only some 4.1% were active in any assay of this set; here they are far more common.

O=C(NNC(=O)c1csc(-c2cccnc2)n1)c1ccccc1	none (no result: DTT redox prof, Autophagy HCS)
CCCn1c(=O)c2c(nc3n2CCS3)n(C)c1=O	none
NC(=S)NNC(=O)Nc1ccc(Cl)c(Cl)c1	none
CCc1ccc(-c2nc(CS(=O)CC(=O)NCc3cccnc3)c(C)o2)cc1 (stereo unspecified)	Cl transport mod 4.4 (no result: ROMK primary) | KCC2 sec1 inactive | KCC2 bumet counter inactive | KCC2 sec2 inconclusive | HEK counter1 inactive | KCC2 ouabain inconclusive | HEK counter2 inactive
Cc1ccc2nc(/C(C#N)=C\c3cc(O)ccc3[N+](=O)[O-])[nH]c2c1	none
O=S(=O)(c1ccc(Cl)c(NC(=S)Nc2cccc(O)c2)c1)N1CCOCC1	none
CCCc1cc(=O)[nH]c(SCC(=O)c2ccc3c(c2)NC(=O)CO3)n1	Cl transport mod 11 (no result: DTT redox prof, Autophagy HCS, ROMK primary) | KCC2 sec1 inactive | KCC2 bumet counter inactive | KCC2 sec2 inactive | HEK counter1 inactive | KCC2 ouabain inactive | HEK counter2 inactive
O=C(O)c1ccc(NC(=S)NC(=O)c2cccc(COc3ccccc3)c2)cc1	Cl transport mod -3.73 | KCC2 sec1 inactive | KCC2 bumet counter inconclusive | KCC2 sec2 inactive | HEK counter1 inactive | KCC2 ouabain inconclusive | HEK counter2 inactive
NC(=O)N1CC(O)CC1C(=O)Nc1ccc(Cl)c(Cl)c1 (stereo unspecified)	none | KCC2 sec1 inactive | KCC2 bumet counter inactive | KCC2 sec2 inactive | HEK counter1 inactive | KCC2 ouabain inactive | HEK counter2 inactive
Fc1ccc(-c2csc(=S)[nH]2)cc1	Cl transport mod 82.6 | KCC2 sec1 0.0386 | KCC2 bumet counter 0.114 | KCC2 sec2 0.0469 | HEK counter1 0.0748 | KCC2 ouabain 0.0871 | HEK counter2 0.0251
COc1ccc(CC(=O)Nc2ccc(-c3ccc4nnc(C)n4n3)cc2)cc1OC	none
CCOC(=O)[C@@H]1C(c2c(OC)cc(OC)cc2OC)=NO[C@@H]1C(=O)OCC	none
CCOC(=O)C(=O)Nc1ccc(F)cc1	none (no result: Cl transport mod)
C/C=C/Cn1c(SCCCc2ccccc2)nc2c1c(=O)[nH]c(=O)n2C	Cl transport mod -5.1 (no result: Autophagy HCS, ROMK primary) | KCC2 sec1 inactive | KCC2 bumet counter inactive | KCC2 sec2 inconclusive | HEK counter1 0.0054 | KCC2 ouabain inconclusive | HEK counter2 0.0086
CCn1nnc2c(=O)oc3ccccc3c21	none
COc1ccc(S(=O)(=O)N2CCCCC2)cc1NC(=O)CSc1ncnc2ccccc12	Cl transport mod -3.25 (no result: ROMK primary) | KCC2 sec1 inactive | KCC2 bumet counter inactive | KCC2 sec2 inactive | HEK counter1 inconclusive | KCC2 ouabain 0.0152 | HEK counter2 inactive
O=[N+]([O-])c1ccc(/C=N/Nc2nc(N3CCCC3)nc(N3CCCC3)n2)o1	Cl transport mod 6.1 | KCC2 sec1 inactive | KCC2 bumet counter inactive | KCC2 sec2 inactive | HEK counter1 inactive | KCC2 ouabain inactive | HEK counter2 inactive
O=c1c2ccccc2nc(-c2ccc(Cl)c(Cl)c2)n1O	Cl transport mod 34.8 | KCC2 sec1 0.0181 | KCC2 bumet counter 0.114 | KCC2 sec2 inconclusive | HEK counter1 0.0625 | KCC2 ouabain 0.0829 | HEK counter2 0.0228
CC(C)NC(=S)N1CCC(Cc2ccccc2)CC1	none
O=C(Cn1cnc2c(nnn2Cc2ccccc2F)c1=O)N1CCN(c2ccccc2)CC1	none (no result: Cl transport mod)
CCC(=O)Oc1ccc(C(CC)C(CC)c2ccc(OC(=O)CC)cc2)cc1 (stereo unspecified)	Cl transport mod 10.7 (no result: ROMK primary) | KCC2 sec1 inactive | KCC2 bumet counter inactive | KCC2 sec2 inactive | HEK counter1 inactive | KCC2 ouabain inactive | HEK counter2 inactive
CCCC1=NN2C(=N)/C(=C\c3cc(C)n(Cc4ccccc4)c3C)C(=O)N=C2S1	none (no result: DTT redox prof, Autophagy HCS, ROMK primary)
OCCNC(=S)Nc1cccc(Cl)c1Cl	none (no result: DTT redox prof, Autophagy HCS, ROMK primary)
COCCNC(=S)N(Cc1cc2cc(C)ccc2n2nnnc12)C1CCCC1	none
CN(C(=O)CSc1nc2cc([N+](=O)[O-])ccc2n1-c1ccc(F)cc1)C1CCS(=O)(=O)C1 (stereo unspecified)	Cl transport mod 4.93 | KCC2 sec1 inactive | KCC2 bumet counter 0.0229 | KCC2 sec2 inactive | HEK counter1 0.0138 | KCC2 ouabain inconclusive | HEK counter2 0.0115
O=C(NC(=S)NNC(=O)[C@H]1C[C@@H]1c1ccccc1)c1ccc(F)cc1	Cl transport mod 20 (no result: DTT redox prof, Autophagy HCS, ROMK primary) | KCC2 sec1 inactive | KCC2 bumet counter 0.02 | KCC2 sec2 inactive | HEK counter1 0.02 | KCC2 ouabain 0.03 | HEK counter2 0.021
O=S(=O)(Nc1ccccn1)c1cccs1	none
O=C1c2c([N+](=O)[O-])cc([N+](=O)[O-])cc2S(=O)N1Cc1ccccc1 (stereo unspecified)	none
Cc1cc(C)n2nc(CCCO)nc2n1	none
CN=c1scc(-c2ccccc2F)n1/N=C(\C)c1cccnc1	Cl transport mod -3.91 | KCC2 sec1 inactive | KCC2 bumet counter inactive | KCC2 sec2 inconclusive | HEK counter1 inactive | KCC2 ouabain inconclusive | HEK counter2 inactive
Oc1ccc(-c2csc(-c3ccccc3)n2)cc1O	Cl transport mod -4.4 (no result: ROMK primary) | KCC2 sec1 inactive | KCC2 bumet counter inconclusive | KCC2 sec2 inactive | HEK counter1 inactive | KCC2 ouabain 0.021 | HEK counter2 inactive
Cc1ccc(Cl)cc1N1CCN(C(=O)c2cc3c(=O)[nH]c4ccccc4c3n2C)CC1	none
COC(=O)c1ccc(NC(CC(C)C)C(=O)OC)c([N+](=O)[O-])c1 (stereo unspecified)	none
Cc1ccc(S(=O)(=O)/C(C#N)=C/c2c[nH]c3ccccc23)cc1	none

Screening data (PubChem BioAssay)
